From ChEMBL document CHEMBL1155452, “Oncocin (VDKPPYLPRPRPPRRIYNR-NH2): a novel antibacterial peptide optimized against gram-negative human pathogens” (J Med Chem, 2010)

Assays:
HeLa = assay: Cytotoxicity against human HeLa cells at 600 ug/ml after 24 hrs by MTT assay; type: cell-based
Summary of the method: (§1)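 HeLa (1.5 × 10^4/well, seeded overnight) or SH-SY5Y (2 × 10^4/well, differentiated 5 days with 10 μM trans-retinoic acid) in DMEM/Ham's F-12 with 5% or 15% FBS. Peptide added at 600 μg/mL for 24 h at 37 °C, 5% CO2. MTT 0.5 mg/mL for 4 h, then SDS/HCl for 16 h; A590 read against 650 nm. Normalized to PBS (100%); DMSO 12% as positive control.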

SH-SY5Y = assay: Cytotoxicity against human SH-SY5Y cells at 600 ug/ml after 24 hrs by MTT assay; type: cell-based; summary of the method: as §1

Compound	Activity (HeLa)	Activity (SH-SY5Y)
CC[C@H](C)[C@H](NC(=O)[C@H](Cc1ccc(O)cc1)NC(=O)[C@@H](NC(=O)[C@@H]1CCCN1C(=O)[C@H](CCCNC(=N)N)NC(=O)[C@H](CC(N)=O)NC(=O)[C@H](CC(N)=O)NC(=O)CN)C(C)C)C(=O)N1CCC[C@H]1C(=O)N[C@@H](CCC(N)=O)C(=O)N1CCC[C@H]1C(=O)N[C@@H](CCCNC(=N)N)C(=O)N1CCC[C@H]1C(=O)N1CCC[C@H]1C(=O)N[C@@H](Cc1cnc[nH]1)C(=O)N1CCC[C@H]1C(=O)N[C@@H](CCCNC(=N)N)C(=O)N[C@@H](CC(C)C)C(=O)O [APIDAECIN]	Non-toxic	Non-toxic
H-GKPRPYSPRPTSHPRPIRV-OH [DROSOCIN]	Non-toxic	Non-toxic
